Data from article PMC7616001 (Journal of medicinal chemistry, 2022).

How the values were obtained:
[1] = system: genomic DNA of HeLa cells; assay: Metalation of genomic DNA, ICP-MS; format: cell-based, human; details: 20 μM, 24 h exposure
[2] = system: ΔΨm of HeLa cells; assay: JC-1 mitochondrial membrane potential assay, flow cytometry; format: cell-based, human; details: 24 h, even at 1/4 × IC50/24h (10 μM)
[3] = Reversible aquation and anation by 1H NMR; format: physicochemical; details: DMSO/D2O without NaCl, within 10 min
In short: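 1H NMR in DMSO/D2O. At 10 min, 666 mM NaCl in D2O added to give 100 mM NaCl in DMSO/D2O (85:15 v/v). Spectra recorded at regular intervals up to 60 min.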

[4] = system: HO• radicals in HeLa cells; assay: Flow cytometric quantification of hydroxyl radicals with HPF probe; format: cell-based, human; details: 10 μM, 4 h
In short: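 HeLa seeded at 0.75 × 10^6 cells per six‑well plate well, grown overnight, then treated 4 h at 10 μM. Cells trypsinised, washed with ice‑cold PBS and spun at 1200 rpm, 5 min, 4 °C. Probe‑stained cells analysed by flow cytometry, approximately 20,000 cells per sample.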

[5] = system: mitochondria of HeLa cells; assay: Mitochondrial morphology, confocal imaging of mito-GFP HeLa cells; format: cell-based, human; details: 1/2 × IC50/24h (20 μM)
[6] = system: HeLa; assay: MTT assay, 72 h continuous exposure, HeLa cells; format: cell-based, human
In short: (§1)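 Ovarian lines grown in RPMI with 10% FBS and 1% penicillin/streptomycin; A2780Cis kept on 2 μM cisplatin 3 days each week. HeLa grown in DMEM with the same supplements. 3 × 10^3 cells/well, overnight, then serial dilutions of DMSO stocks (final DMSO ≤0.1%); cisplatin stock in PBS. 72 h continuous exposure, MTT 0.5 mg/mL 3 h, formazan in DMSO, A570 normalised to untreated. IC50 from curves; ≥3 independent experiments.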

[7] = system: A2780; assay: MTT assay, 72 h continuous exposure, A2780 cells; format: cell-based, human
In short: as §1

[8] = system: ROS level in HeLa cells; assay: H2DCF-DA intracellular ROS assay; format: cell-based, human; details: 10 μM, 1-8 h
In short: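 HeLa plated at 10 × 10^3 per well, grown overnight, then exposed to 10 μM test compound for 1, 2, 4 or 8 h. Washed with PBS and loaded with 10 μM H2DCF‑DA for 30 min. Washed again, phenol red‑free DMEM added, fluorescence read immediately. Three biological replicates.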

[9] = system: HeLa; assay: 72 h crystal violet; format: cell-based, human
In short: (§2)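 Seeding and dosing as for MTT: 3 × 10^3 cells/well, overnight, final DMSO ≤0.1%, 72 h exposure. Wells washed with PBS and fixed in 4% paraformaldehyde for 15 min. Crystal violet stained, dried, dissolved in 96% ethanol and A570 read. IC50 derived from dose–response curves.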

[10] = system: zebrafish sub-intestinal venous plexus (SIVP) angiogenesis; assay: Zebrafish SIVP angiogenesis model; format: in vivo, zebrafish (Danio rerio); details: 20/30/40 μM from 26 hpf, imaged at 72 hpf
In short: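 Test compound stock 5 mM in DMSO, diluted in E3 to final 20, 30 or 40 μM; DMSO vehicle at 10 μL/mL E3. Four 26 hpf Tg(etv2:EGFP) embryos per 1 mL. Raised to 72 hpf at 28 °C for confocal analysis of the sub‑intestinal venous plexus.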

[11] = system: mitochondria of HeLa cells; assay: Metal content in isolated mitochondria, ICP-MS; format: cell-based, human; details: 20 μM, 24 h
[12] = system: HeLa cells; assay: Trypan blue dye exclusion cell proliferation assay; format: cell-based, human
In short: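 HeLa seeded in 24‑well plates. Next day, some wells trypsinised, stained with trypan blue and live cells counted by hemocytometer as the 0 h value. Remaining wells left untreated or dosed at various concentrations. Viable cells counted at 24, 48, 72, 96 and 120 h and plotted against time.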

[13] = system: A2780; assay: 72 h crystal violet; format: cell-based, human; details: read-out: IC50 (CV assay) A2780; 72 h CV assay
In short: as §2

[14] = Stability in RPMI-1640 cell culture medium by UPLC; format: physicochemical
In short: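 Test compound incubated in RPMI‑1640 and monitored by UPLC. Run twice, each with three replicates.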

[15] = system: acidic vesicular organelles in HeLa cells; assay: Acridine orange assay; format: cell-based, human; details: HeLa, 10, 20, 40 μM, 24 h
In short: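 HeLa cells in 35 mm dishes exposed to test compound at 10, 20 or 40 μM for 24 h, or rapamycin (1 μM, 24 h) as reference. Medium replaced with FBS-free medium containing 1 μM acridine orange for 25 min in the dark (37 °C, 5% CO2). Cells washed with PBS and overlaid with phenol red-free DMEM (4% FBS) for imaging.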

[16] = Cyclic voltammetry; format: physicochemical; details: acetonitrile, 0.1 M NEt4BF4
[17] = system: LC3-II/LC3-I in HeLa cells; assay: Western blot of autophagy marker proteins; format: cell-based, human; details: 24 h
In short: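 ~2 million HeLa per 60 mm dish, grown to 80–90% confluency, then treated 24 h. Lysed in RIPA buffer with protease inhibitors. Membranes blocked with 2% skim milk in 0.1% Tween 20 for 30 min. Primary antibody 1:1000 overnight at 4 °C; HRP secondary antibody; LC3 forms detected.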

[18] = Octanol-water partition coefficient, shake-flask method; format: physicochemical; details: 100 mM NaCl, 37 °C, Ru by ICP-MS
In short: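 Shake‑flask partition. Octanol‑saturated water and water‑saturated octanol prepared beforehand by shaking a 1:1 octanol/water mixture for 24 h, then separating the layers.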

[19] = system: ER of HeLa cells; assay: ER imaging of ER-RFP-labeled HeLa cells; format: cell-based, human
In short: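 HeLa cells transduced with a CellLight ER-RFP BacMam 2.0 construct, replated on glass-bottom dishes overnight, then treated with test compound (20 or 40 μM) for 8 h or 24 h. A platinum–ferrocene complex (40 μM) served as positive control. After PBS washes, confocal images were taken in phenol red-free medium (ex 543 nm, em 584–655 nm) at constant exposure.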

[20] = system: mitochondrial Ca^2+ level in HeLa cells; assay: Mitochondrial Ca2+ level, Rhod-2 AM imaging; format: cell-based, human; details: 20 μM

## Cc1ccc(C(C)C)cc1.O=C(C=C([O-])C(F)(F)F)[c-]1cccc1.[Cl-].[Fe+2].[Ru+2].c1cc[cH-]c1 [Compound 1, [(η^6-p-cymene)Ru(1,1,1-trifluoro-4-oxo-4-ferrocenyl-but-2-en-2-olate)Cl]]
[1]
  metalation of genomic DNA: comparable with that of the classical DNA-targeted Pt drug cisplatin
[2]
  effect on ΔΨm (JC-1 red/green): dramatic decrease in ΔΨm
[3]
  fraction aquated: ~ 95%
[4]
  level of HO• radicals relative to untreated control: ~ 7 fold
[5]
  mitochondrial morphology: rounded and punctate
[6]; HeLa cells, 72 h MTT
  fold higher potency compared to oxaliplatin: 1.6 fold
[6]; read-out: IC50 HeLa, 72 h continuous exposure, MTT assay
  IC50: 1.3 ± 0.3 µM
[7]; A2780 cells
  fold more potent compared to Ru1, Ru3 and Ru4: 3−18 fold
[7]; read-out: IC50 A2780, 72 h continuous exposure, MTT assay
  IC50: 2.5 ± 0.3 µM
[8]
  intracellular ROS level (H2DCF-DA): significant increase in ROS
[9]; HeLa and A2780, 72 h
  IC50 from CV assay compared to IC50 from MTT assay: ~ 3 fold
[9]; read-out: IC50 (CV assay) HeLa, 72 h CV assay
  IC50: 4.4 ± 1.7 µM
[10]
  effect on SIVP angiogenesis (SIVP area, number of compartments): dose-dependent antiangiogenic effects
[11]
  Ru in mitochondria relative to Pt in mitochondria of cisplatin-treated cells: ~ 4 fold
[12]; 5 and 10 μM
  effect on number of viable cells: time-dependent antiproliferative effect
[12]; 20 and 40 μM
  effect on number of viable cells: exerted antitumor activity by killing cells
[13]
  IC50: 7.2 ± 0.3 µM
[14]; after 24 h
  intact compound remaining in RPMI-1640 with 10% FBS: ~45%
[14]; after 72 h
  intact compound remaining in RPMI-1640 with 10% FBS: ~7%
[14]; up to 8 h, 37 °C, UPLC
  decomposition in RPMI-1640 with 10% FBS: < 20%
[15]
  acidic vesicular organelles: did not cause formation and promotion of acidic vesicular organelles
[16]
  oxidation potential (vs Fc^+/0): 321 mV
[17]
  ratio of LC3-II/LC3-I: no increase in the ratio of LC3-II/LC3-I
[18]
  log P: 1.1 ± 0.1
[19]
  ER dilation and vacuole formation: ER dilation and/or vacuole formation were not observed
[20]
  increase in mitochondrial Ca^2+ level compared to untreated control: ~ 5 fold
